Compounds with a hit are over-represented: about 3.3% of the library has one in this group of screens.
E-selectin induc: E-selectin induction on HUVECs. P16581. HUVEC E-selectin immunofluorescence imaging; normalized: neutral wells 0, TNF-alpha wells 100. activation, % at 7.58 µM. 0.37% of 260,000 active. AID 686992;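 active = mean E-selectin-positive cell signal at least 10% of the positive control, reached in at least 60% of replicates, without over 20% cell loss; inconclusive = no rule given, readout overlaps actives, possibly toxicity-flagged; inactive = the rest, including those meeting only one limit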
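Assay system: HUVEC primary endothelial cells. Input: 3,000 HUVEC seeded per well. Doses: one compound dose added by pin transfer. Read-out basis: % PE-positive cells. Benchmarks: TNF-alpha high, DMSO low. Detection: immunofluorescence imaging. Buffer or medium: EGM-2, gelatin.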
PglD inh: PglD (C. jejuni) enzyme inhibition. purified PglD enzyme, DTNB colorimetric CoA detection. inhibition, % at 12.5 µM. 0.098% of 360,000 active; in the data active = inhibition above about 16%, passing the limit was not always enough; inconclusive = no clear call, values can overlap the other calls
C2C12 statin: protects C2C12 myotubes from simvastatin toxicity. ATP luminescence, 48 h; scaled: DMSO 0, geranylgeraniol control 100. rescue of ATP level, % at 7.49 µM. 0.78% of 330,000 active;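 active = mean ATP rescue above about 67%, or every replicate alone reaching that limit, limit read from the data, passing the limit was not always enough; inconclusive = no clear call, values can overlap the other calls; inactive = mean under the limit and some replicate under it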;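 note: myotubes were challenged with 10 µM simvastatin during compound exposure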
FGF22 binding-1: binders of recombinant human FGF22 by thermal shift; Q9HCT0; SYPRO orange fluorescence; percent of sucrose octasulfate shift, DMSO zero; activity (Tm shift, normalised), % at 9.99 µM; 1.5% of 340,000 active;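 active = mean Tm shift, scaled 0 neutral to 100 positive control, at about 1.3% or above, every replicate too, limit read from the data; inconclusive = no clear call, values can overlap the other calls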
Target sequence (Q9HCT0 whole entry, looked up): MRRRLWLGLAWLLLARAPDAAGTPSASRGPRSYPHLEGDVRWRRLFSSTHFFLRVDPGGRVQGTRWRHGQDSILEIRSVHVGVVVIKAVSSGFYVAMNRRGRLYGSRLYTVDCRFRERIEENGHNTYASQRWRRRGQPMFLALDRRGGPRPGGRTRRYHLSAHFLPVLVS
DENV2 CPE rescue: DENV2-induced cell death inhibition. CPE inhibition, % at 9.99 µM. 1.7% of 350,000 active. AID 651640. DENV2-infected cells, cytopathic effect rescue, plate reader; in the data active = CPE inhibition above about 20%, passing the limit was not always enough; inconclusive = no clear call, values can overlap the other calls; tested in BHK-21 cells
XiGFP reactiv: activators of X-chromosome reactivation in mouse fibroblasts; XiGFP mouse fibroblasts, % GFP-positive cells imaging, 3 d; cells co-treated with 5-aza-dC sensitizer; scaled so ellipticine positive control = 100%; activation, % at 7.58 µM; 0.055% of 360,000 active;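 active = mean normalized replicate activation at least 10% and every replicate at or above 10%; inconclusive = only one of the two criteria met; inactive = mean below 10% and not all replicates reach 10%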
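Material: SV40-immortalized XiGFP fibroblast cells, line 68-5-11 | Buffer or medium: DMEM containing 5-aza-dC | Dosing: One concentration, pinned | Times: 3 d treatment, 15 min room-temperature fixation | Controls: Ellipticine 6 µM positive control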
FGF22 binding-2: binders of human FGF22 by thermal shift; shares compounds with FGF22 binding-1; recombinant FGF22 thermal shift, SYPRO orange fluorescence; thermal shift activity, °C (ΔTm) at 38 µM; 2% of 1,000 active;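 active = fitted rise in melting shift crosses a set limit at or below the top valid dose tested; inconclusive = flat fit at mid-level activity, or a poor quality fit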
TSA no protein: compound-only SYPRO artifact for FGF22 binders. shares compounds with FGF22 binding-1. compound-only SYPRO orange thermal shift counter-screen, no protein. AC50, µM (doses to about 38 µM). 2% of 1,000 active;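 active = rising signal whose fitted curve reaches the 0.54 level within the top valid dose, showing a melting point, actives reach about 13 µM in these data; inactive = the rest, including activity in the opposite direction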; note: value is where the raw curve crosses a fixed level and not half-maximal
Each line names hits and unclear results; the compound was inactive in the other large screens (follow-up assays come after a bar, where shown); ! = a repeat was not active.

O=C(Nc1cc(F)ccc1F)N1CC(=O)N2[C@H](C1)[C@H](c1ccc(-c3ccccc3)cc1)[C@@H]2CO	none (no result: PglD inh, C2C12 statin, FGF22 binding-1)
CN(CCc1ccccn1)C(=O)CCC1CCCN(C(=O)c2ccc3c(c2)OCCO3)C1 (configuration not stated)	none (no result: PglD inh, C2C12 statin, DENV2 CPE rescue)
C[C@@H]1CN([C@H](C)CO)C(=O)c2cc(NS(=O)(=O)c3cn(C)cn3)ccc2O[C@H]1CN(C)C(=O)Nc1ccc(F)cc1	none (no result: PglD inh, FGF22 binding-1, DENV2 CPE rescue)
O=C(c1ccccc1)c1nn(-c2ccccc2)c(=O)cc1C(F)(F)F	none (no result: E-selectin induc, FGF22 binding-1, DENV2 CPE rescue, XiGFP reactiv)
CN(C(=O)C1Cc2c(-c3ccccc3Oc3ccccc3)ccnc2O1)c1ccccc1 (configuration not stated)	none
CO[C@H](CN(C)C(=O)c1cnccn1)[C@H](C)CN([C@@H](C)CO)S(=O)(=O)c1ccc(Cl)cc1	none
Cc1ccc(S(=O)(=O)N[C@H]2C=C[C@@H](CC(=O)N3CCc4ccccc4C3)O[C@@H]2CO)cc1	FGF22 binding-1 1.3 | FGF22 binding-2 inactive | TSA no protein inactive
O=C(C[C@@H]1CC[C@H]2[C@@H](COC[C@@H](O)CN2C(=O)c2ccccc2F)O1)NCc1ccccc1	FGF22 binding-1 1.8, DENV2 CPE rescue inconclusive | FGF22 binding-2 inactive | TSA no protein inactive
OC[C@@H]1[C@@H](c2ccc(-c3ccccc3)cc2)[C@@H]2CN(Cc3ccccn3)CCCCN12	none (no result: C2C12 statin)
C[C@@H]1CN([C@@H](C)CO)C(=O)CCCn2nncc2CO[C@H]1CN(C)Cc1ccccc1C(=O)O	FGF22 binding-1 1.3 | FGF22 binding-2 inactive | TSA no protein inactive
C[C@H](CO)N1C[C@H](C)[C@H](CN(C)C(=O)c2cc(-c3ccccc3)on2)OCc2cnnn2CCCC1=O	FGF22 binding-1 29.8!, DENV2 CPE rescue inconclusive | FGF22 binding-2 inactive | TSA no protein inactive
O=C1CCCCN1CC(=O)N1CCCC(Nc2ccc(F)c(F)c2)C1 (configuration not stated)	none (no result: E-selectin induc)
COc1cccc(C(=O)Nc2cccc(NC(=O)c3cccs3)c2)c1	FGF22 binding-1 1.9 (no result: E-selectin induc) | FGF22 binding-2 inactive | TSA no protein inactive
Cc1ccccc1S(=O)(=O)N1CC(=O)N2[C@H](C1)[C@@H](c1ccc(C#Cc3ccccc3)cc1)[C@@H]2CO	none (no result: PglD inh, C2C12 statin, FGF22 binding-1)
O=C(CC1SC(N2CCCCC2)=NC1=O)Nc1ccc(C(=O)O)cc1 (configuration not stated)	none (no result: E-selectin induc)
C[C@H](CO)N1C[C@H](C)[C@@H](CN(C)S(=O)(=O)c2cn(C)cn2)Oc2cc(C3=CCCCC3)ccc2S1(=O)=O	none
O=C(CN(Cc1ccccc1)S(=O)(=O)c1ccccc1)N/N=C/c1ccccc1C(=O)O	FGF22 binding-1 2.3 | FGF22 binding-2 inactive | TSA no protein inactive
COc1ccc(C#Cc2ccc3c(c2)[C@H]2[C@H](CCN2C(=O)CC2CC2)[C@H](CO)N3)cc1	none
COc1ccccc1-c1ccc2n(c1=O)C[C@@H]1[C@@H](CO)[C@H](C(=O)NC3CCC3)N(C(=O)NC(C)C)[C@H]21	FGF22 binding-1 15.1, DENV2 CPE rescue inconclusive | FGF22 binding-2 inactive | TSA no protein inactive
COc1ccc(NC(=O)N(C)C[C@H]2Oc3c(NC(=O)NC(C)C)cccc3C(=O)N([C@@H](C)CO)C[C@@H]2C)cc1	none
CCc1cc(-c2[nH]ncc2-c2ccc([N+](=O)[O-])cc2)c(O)cc1OC	none (no result: E-selectin induc, FGF22 binding-1, DENV2 CPE rescue, XiGFP reactiv)
C/C(CC(=O)Nc1ccc2c(c1)OCCO2)=N\NC(=O)COc1ccc(C)cc1Br	FGF22 binding-1 2.9 (no result: E-selectin induc) | FGF22 binding-2 inactive | TSA no protein inactive
N#CCc1nn(-c2ccccc2)c2ncnc(N)c12	FGF22 binding-1 1.5 (no result: E-selectin induc, PglD inh, C2C12 statin) | FGF22 binding-2 inactive | TSA no protein inactive
COc1ccc(N2CCN(CCOc3ccc4c(C)cc(=O)oc4c3)CC2)cc1	FGF22 binding-1 2.2 (no result: C2C12 statin) | TSA no protein inactive
CC(=O)Nc1cc(-c2ccccc2Cl)cn2c(-c3ccc(S(C)(=O)=O)cc3)cnc12	FGF22 binding-1 1.7, DENV2 CPE rescue inconclusive | FGF22 binding-2 inactive | TSA no protein inactive

Screening data deposited in PubChem BioAssay by Broad Institute.
